Measurements taken from the RNAGym collection of RNA variant scans (doi:10.1126/science.aae0568).
Variants at the floor of the assay were thinned out.

B1: tRNA (parent)
chain: GUUCCGUUGGCGUAAUGGUAACGCGUCUCCCUCCUAAGGAGAAGACUGCGGGUUCGAGUCCCGUACGGAACG

Variants of: B1
Test: yeast fitness relative to wild type (ratio to wild type); higher = fitter; tRNA-Arg(CCU), competitive growth, 37 C, YPD
How it was run: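 Amplicons of the tRNA-Arg(CCU) gene were sequenced, 100-nucleotide paired-end, from the start population and from each end population of a pooled yeast competition. The competition, in six parallel replicates, lasted 24 hours in YPD at 37°C. Fitness relative to wild type was calculated from changes in genotype frequencies. Genotypes had to have ≥ 100 starting reads, and estimates < 0.5 were set to 0.5.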
For C24G U35G A45C, the yeast fitness was ≤ 0.5.
With C24G C60A U64A the yeast fitness was 0.607.
With C24U A36U C60A the yeast fitness was ≤ 0.5.
C24U C55A gave a yeast fitness of 0.655.
For C24U A69U A70C, the yeast fitness was 0.756.
Variant C24U C29A U32A C46G A57C has a yeast fitness of 0.5.
C24U A45U A69U showed a yeast fitness of 0.78.
In the case of C24G U26A C60G, the yeast fitness is reported as ≤ 0.5.
With C24G U26A C46A C62U the yeast fitness was 0.578.
C24U C31A U54G showed a yeast fitness of 0.75.
Variant C24U C31G C61G has a yeast fitness of 0.513.
For C24U A40U C55U U59A, the yeast fitness was 0.548.
In the case of C24U C49U U54G, the yeast fitness is reported as 0.588.
For C24U C29U A42G U59C, the yeast fitness was ≤ 0.5.
With C24G G48A G52C A57C C60U the yeast fitness was ≤ 0.5.
With C24U A43C C60A the yeast fitness was ≤ 0.5.
In the case of C24U C30U C34U G52A, the yeast fitness is reported as ≤ 0.5.
With C24G C46U C49G G51C C66G the yeast fitness was 0.639.
In the case of C24G U47C U53G U54A G58C, the yeast fitness is reported as ≤ 0.5.
In the case of C24U C30U A57G C66U, the yeast fitness is reported as 0.538.
With C24U A57C G68U the yeast fitness was ≤ 0.5.
In the case of C24G C55U G68C, the yeast fitness is reported as ≤ 0.5.
For C24G U28G C46G C66U, the yeast fitness was ≤ 0.5.
Work on C24G G68C yielded a yeast fitness of 0.599.
Variant C24G U53G U54A G58C has a yeast fitness of 0.552.
For C24G G48A A57G, the yeast fitness was ≤ 0.5.
C24U A37G G63C C66U showed a yeast fitness of 0.581.
In the case of C24U C31U U54A, the yeast fitness is reported as ≤ 0.5.
C24U A43U C66U showed a yeast fitness of 0.801.
Variant C24U C33A U47C has a yeast fitness of 0.516.
C24U C34A G39A gave a yeast fitness of 0.535.
Variant C24G G25A C31G U64C has a yeast fitness of 0.75.
In the case of C24G G56A, the yeast fitness is reported as 0.618.
With C24G C49U G51A C61A A69U the yeast fitness was ≤ 0.5.
Work on C24G G38C A65U yielded a yeast fitness of 0.509.
With C24U C33U G44C the yeast fitness was 0.633.
With C24U C27A C30U G63U the yeast fitness was ≤ 0.5.
In the case of C24U C33G G52C C61U, the yeast fitness is reported as ≤ 0.5.
With C24G C34U A36C the yeast fitness was ≤ 0.5.
C24U C31G U64C gave a yeast fitness of 0.572.
For C24U A40G C46A, the yeast fitness was 0.723.
For C24U A45C C61G, the yeast fitness was ≤ 0.5.
With C24G G25C C27A A40C G51A the yeast fitness was ≤ 0.5.
Variant C24U C29U C30A has a yeast fitness of 0.706.
C24U C34G G51A showed a yeast fitness of 0.663.
Variant C24U C27A C30U has a yeast fitness of 0.597.
C24U A45G C46G C55G gave a yeast fitness of 0.588.
Work on C24G C55U C61A yielded a yeast fitness of 0.515.
C24U C46U A65U showed a yeast fitness of 0.714.
C24G C62U showed a yeast fitness of 0.562.
C24G C62G showed a yeast fitness of 0.541.
In the case of C24U C55G A70U, the yeast fitness is reported as 0.698.
In the case of C24U A45U A57C G68A, the yeast fitness is reported as ≤ 0.5.
With C24U C31U A42G the yeast fitness was 0.574.
C24G U28G A45C U47C U64A gave a yeast fitness of 0.6.
With C24G C34G G48A U54A G63C the yeast fitness was ≤ 0.5.
With C24G C34U U47A the yeast fitness was ≤ 0.5.
For C24G U53A C55G, the yeast fitness was ≤ 0.5.
For C24G U26A C31U A45C A69U, the yeast fitness was ≤ 0.5.
For C24U C33U, the yeast fitness was 0.747.
C24U C31G C46U showed a yeast fitness of 0.562.
With C24U C34G C62U the yeast fitness was 0.584.
With C24U A42C C46A U54A the yeast fitness was ≤ 0.5.
In the case of C24U C34U C49U C61U, the yeast fitness is reported as ≤ 0.5.
Variant C24U A45U G58A has a yeast fitness of 0.647.
C24G U32C gave a yeast fitness of 0.599.
With C24U A37C G39C A43G the yeast fitness was ≤ 0.5.
For C24G C61G C62U C66U, the yeast fitness was ≤ 0.5.
In the case of C24G U26G C34A A36C, the yeast fitness is reported as ≤ 0.5.
In the case of C24G G25A A36C G67U, the yeast fitness is reported as ≤ 0.5.
With C24G U26A the yeast fitness was 0.609.
Work on C24G U59C yielded a yeast fitness of 0.65.
Work on C24G C49G G56A yielded a yeast fitness of 0.574.
For C24U A37U G41C A70C, the yeast fitness was ≤ 0.5.
C24G U26A C29G U32A showed a yeast fitness of 0.516.
In the case of C24G C33U U35A C61G, the yeast fitness is reported as ≤ 0.5.
In the case of C24U A37U G63C, the yeast fitness is reported as ≤ 0.5.
For C24G C61G G68A, the yeast fitness was ≤ 0.5.
For C24G G44C G58C, the yeast fitness was 0.547.
For C24U C33A A40G, the yeast fitness was 0.513.
C24U A45U G58A A65G gave a yeast fitness of 0.794.
Variant C24G G25A C61G G67C G68A has a yeast fitness of 0.676.
For C24U C34G A57U C61G, the yeast fitness was ≤ 0.5.
For C24U C34U A57U C60U, the yeast fitness was ≤ 0.5.
C24U C31U G68U gave a yeast fitness of 0.544.
In the case of C24U C33G C34U C62U, the yeast fitness is reported as ≤ 0.5.
In the case of C24U C31G G44A U64A, the yeast fitness is reported as ≤ 0.5.
For C24U C29U A42G U59A C61U, the yeast fitness was ≤ 0.5.
In the case of C24U A36U A37G A40C, the yeast fitness is reported as ≤ 0.5.
C24G C55G showed a yeast fitness of 0.649.
Variant C24G C55A has a yeast fitness of 0.66.
With C24U A43C A57C the yeast fitness was ≤ 0.5.
With C24G C60U A69C the yeast fitness was ≤ 0.5.
For C24U C33U G48A C61U, the yeast fitness was ≤ 0.5.
For C24G C33U A43G U47A C60A, the yeast fitness was ≤ 0.5.
Variant C24G C34U A36C C46A U54A A57G has a yeast fitness of 0.566.
In the case of C24U C29U A36U A70C, the yeast fitness is reported as ≤ 0.5.
For C24U C29G, the yeast fitness was 0.674.
With C24U C33U G41A C61U the yeast fitness was ≤ 0.5.
In the case of C24G C34G A40G A45C C66G A69U, the yeast fitness is reported as 0.596.
C24U C34G gave a yeast fitness of 0.72.
Variant C24U C34U has a yeast fitness of 0.688.
In the case of C24G C60U, the yeast fitness is reported as 0.61.
Variant C24G G63C A65U has a yeast fitness of 0.596.
In the case of C24U A43U U47G U53C, the yeast fitness is reported as ≤ 0.5.
For C24G G56A A57C, the yeast fitness was ≤ 0.5.
For C24G G41A G51A, the yeast fitness was ≤ 0.5.
With C24U C34U G41A the yeast fitness was 0.539.
With C24U A37U C46A A70U the yeast fitness was ≤ 0.5.
C24U A36C A43U A69U gave a yeast fitness of 0.517.
With C24G C49U A57U the yeast fitness was ≤ 0.5.
In the case of C24U C30A A65G, the yeast fitness is reported as ≤ 0.5.
Variant C24G C34A U35A C46U G48A C60G C66U has a yeast fitness of 0.558.
With C24G U28C U32G A69G the yeast fitness was ≤ 0.5.
For C24G G50U, the yeast fitness was 0.544.
Variant C24G G25A C31G A57U has a yeast fitness of 0.532.
With C24G U28A C31A the yeast fitness was ≤ 0.5.
Work on C24U A45G G68C yielded a yeast fitness of 0.641.
For C24G C60A G67A, the yeast fitness was 0.693.
In the case of C24G U26C U32A A36C C49G G51C C66U G68A, the yeast fitness is reported as ≤ 0.5.
In the case of C24G C33U A37U C55A G68C, the yeast fitness is reported as ≤ 0.5.
For C24G C33U C62A A70G, the yeast fitness was ≤ 0.5.
C24G U26C A37G U54G C61G gave a yeast fitness of 0.51.
In the case of C24U C27U A43C, the yeast fitness is reported as 1.04.
Variant C24U C30U G38C has a yeast fitness of 0.55.
C24U C46A U64C gave a yeast fitness of 0.973.
Work on C24U C31A C55G A57U yielded a yeast fitness of 0.532.
In the case of C24G C55A A70C, the yeast fitness is reported as ≤ 0.5.
C24G C49G showed a yeast fitness of 0.544.
C24G C49U showed a yeast fitness of 0.576.
With C24G G67U the yeast fitness was ≤ 0.5.
Work on C24G G67C yielded a yeast fitness of 0.622.
In the case of C24G G67A, the yeast fitness is reported as 0.594.
In the case of C24U A36G C61U, the yeast fitness is reported as 0.655.
In the case of C24U A36G C61A, the yeast fitness is reported as ≤ 0.5.
For C24U C31G A65U, the yeast fitness was 0.508.
Work on C24G G41A G51A G56C yielded a yeast fitness of 0.556.
With C24G U47G the yeast fitness was ≤ 0.5.
Work on C24G U47C yielded a yeast fitness of 0.688.
Work on C24G U47A yielded a yeast fitness of 0.57.
In the case of C24G G56C U59A C60G C62G A70C, the yeast fitness is reported as 0.617.
Variant C24U A43U U47G G67A has a yeast fitness of 0.53.
With C24G C55A A65U the yeast fitness was ≤ 0.5.
With C24U C30U C31G A57G the yeast fitness was 0.576.
Variant C24U A42G A70C has a yeast fitness of 0.642.
In the case of C24U C55G C66A, the yeast fitness is reported as ≤ 0.5.
C24U C46A C55U G58C showed a yeast fitness of 0.793.
In the case of C24G C46U G50A G56C C62A C66U, the yeast fitness is reported as ≤ 0.5.
For C24G C34G A43U G67C, the yeast fitness was ≤ 0.5.
In the case of C24U C31A A43C G58C U64G, the yeast fitness is reported as ≤ 0.5.
In the case of C24U C34U G56C A57G G68U, the yeast fitness is reported as ≤ 0.5.
In the case of C24U C30G C61U A65U C66U, the yeast fitness is reported as ≤ 0.5.
In the case of C24G G25A G48A, the yeast fitness is reported as 0.697.
For C24G U54A A65U C66U, the yeast fitness was ≤ 0.5.
With C24G U28G C46G the yeast fitness was ≤ 0.5.
Variant C24U C60A has a yeast fitness of 0.527.
For C24G C33U A43G U47A, the yeast fitness was 0.682.
In the case of C24G C33U C60G, the yeast fitness is reported as 0.519.
For C24U C30U C49U U53C, the yeast fitness was ≤ 0.5.
With C24G C33U C49G A57U C61G the yeast fitness was ≤ 0.5.
In the case of C24G U64C, the yeast fitness is reported as 0.567.
With C24G U64A the yeast fitness was 0.631.
In the case of C24U C34U C46A G67A, the yeast fitness is reported as ≤ 0.5.
For C24U C49U U54G G67A, the yeast fitness was ≤ 0.5.
For C24G C34G G50C C61U, the yeast fitness was ≤ 0.5.
Work on C24U C31G A43G yielded a yeast fitness of 0.69.
With C24G C49A C62G G68U the yeast fitness was ≤ 0.5.
